pIC50: −log10 of the molar value. Activity calls are given as the source filed them. The rule behind the calls is not given here.
Legend:
[1] = Genotoxicity in Salmonella typhimurium TA1535 harboring pSK1002 assessed as survival at 0.001 mg/ml in absence of Sprague-Dawley rat liver S9 fraction after by SOS/umu assay relative to control; format: toxicity, organism-based; details: salmonella enterica subsp. enterica serovar typhimurium, read-out: Survival
[2] = Genotoxicity in Salmonella typhimurium TA1535 harboring pSK1002 assessed as survival at 0.002 mg/ml in presence of Sprague-Dawley rat liver S9 fraction after by SOS/umu assay relative to control; format: toxicity, organism-based; details: salmonella enterica subsp. enterica serovar typhimurium, read-out: Survival
[3] = Genotoxicity in Salmonella typhimurium TA1535 harboring pSK1002 assessed as umu gene induction at 0.002 mg/ml in absence of Sprague-Dawley rat liver S9 fraction after by SOS/umu assay relative to control; format: toxicity, organism-based; details: salmonella enterica subsp. enterica serovar typhimurium, read-out: FC
[4] = Genotoxicity in Salmonella typhimurium TA1535 harboring pSK1002 assessed as umu gene induction at 0.002 mg/ml in presence of Sprague-Dawley rat liver S9 fraction after by SOS/umu assay relative to control; format: toxicity, organism-based; details: salmonella enterica subsp. enterica serovar typhimurium, read-out: FC
Plasmodium falciparum [5] = assay: Antiplasmodial activity against multidrug-resistant Plasmodium falciparum FCR-3 by [3H]-hypoxanthine incorporation assay; format: functional, organism-based, FCR-3/Gambia
Procedure, shortened: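 Blood-stage P. falciparum 3D7 and FCR-3 were tested by a modified [3H]-hypoxanthine incorporation assay. Chloroquine was the reference in all runs.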

Plasmodium berghei [6] = assay: Antiplasmodial activity against GFP-fused Plasmodium berghei sporozoites infected in human HepG2A16 cells treated simultaneously with infection by fluorescence microscopic analysis; format: functional, organism-based
Procedure, shortened: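 HepG2-A16 cells (3 × 10^4/well, collagen-coated) infected with PbGFP sporozoites (5 × 10^3 to 1 × 10^4/well) and treated at the same time. Top concentration 10 µg/mL in DMEM, seven serial dilutions. Medium and compound renewed at 3 h and every 24 h. After 40 h at 37 °C: methanol fixation, anti-Plasmodium Hsp70 immunolabeling, Alexa 594 secondary, DAPI; high-content imaging.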

[7] = Genotoxicity in Salmonella typhimurium TA1535 harboring pSK1002 assessed as umu gene induction at 0.008 mg/ml in presence of Sprague-Dawley rat liver S9 fraction after by SOS/umu assay relative to control; format: toxicity, organism-based; details: salmonella enterica subsp. enterica serovar typhimurium, read-out: FC
[8] = Genotoxicity in Salmonella typhimurium TA1535 harboring pSK1002 assessed as survival at 0.002 mg/ml in absence of Sprague-Dawley rat liver S9 fraction after by SOS/umu assay relative to control; format: toxicity, organism-based; details: salmonella enterica subsp. enterica serovar typhimurium, read-out: Survival
Plasmodium falciparum [9] = assay: Antiplasmodial activity against multidrug-resistant Plasmodium falciparum C235 after 72 hrs by MSF assay; format: functional, organism-based; details: C235, 72 h
Procedure, shortened: (§1)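 D6 and C235 strains from the Walter Reed Army Institute of Research were tested by the Malaria SYBR Green-I fluorescence assay.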

[10] = Genotoxicity in Salmonella typhimurium TA1535 harboring pSK1002 assessed as survival at 0.25 mg/ml in presence of Sprague-Dawley rat liver S9 fraction after by SOS/umu assay relative to control; format: toxicity, organism-based; details: salmonella enterica subsp. enterica serovar typhimurium, read-out: Survival
[11] = Genotoxicity in Salmonella typhimurium TA1535 harboring pSK1002 assessed as umu gene induction at 0.25 mg/ml in presence of Sprague-Dawley rat liver S9 fraction after by SOS/umu assay relative to control; format: toxicity, organism-based; details: salmonella enterica subsp. enterica serovar typhimurium, read-out: FC
[12] = Genotoxicity in Salmonella typhimurium TA1535 harboring pSK1002 assessed as survival at 0.25 mg/ml in absence of Sprague-Dawley rat liver S9 fraction after by SOS/umu assay relative to control; format: toxicity, organism-based; details: salmonella enterica subsp. enterica serovar typhimurium, read-out: Survival
[13] = Genotoxicity in Salmonella typhimurium TA1535 harboring pSK1002 assessed as umu gene induction at 0.25 mg/ml in absence of Sprague-Dawley rat liver S9 fraction after by SOS/umu assay relative to control; format: toxicity, organism-based; details: salmonella enterica subsp. enterica serovar typhimurium, read-out: FC
[14] = Solubility of the compound in DSPC:cholesterol:DSPE-PEG2000-Mal:DOPE-Rho lipid mixture at 250 uM; format: physicochemical
Procedure, shortened: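 Compound added at 250 µM drug to the initial liposome lipid mixture (10 mM total lipid); precipitation and UV-visible absorbance above 300 nm assessed after encapsulation, removal of unencapsulated material and extraction with 1% w/v SDS in RPMI-A.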

Plasmodium berghei [15] = assay: Antiplasmodial activity against Plasmodium berghei ANKA infected in mouse assessed as mouse survival time at 50 mg/kg/day, po for 4 consecutive days starting from 2 hrs post infection by MSF assay; format: functional
Procedure, shortened: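 Swiss male mice (20 ± 2 g) infected i.p. with 10^7 P. berghei ANKA parasitized cells in 0.1 mL 0.9% saline (day 0). Oral dosing began 2 h post-infection and continued daily on days 0–3, five mice per batch. Test drugs were given at 50 mg/kg/day in water:DMSO and chloroquine diphosphate at 3 mg/kg/day; a vehicle control was included. Survival was checked daily, and parasitemia was read on day 4 by modified MSF assay.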

Plasmodium falciparum [16] = assay: Antiplasmodial activity against Plasmodium falciparum D6 after 72 hrs by MSF assay; format: functional, organism-based; details: D6, 72 h; procedure, shortened: as §1
Plasmodium berghei [17] = assay: Antiplasmodial activity against Plasmodium berghei ANKA infected in mouse assessed as inhibition of parasitemia at 50 mg/kg/day, po for 4 consecutive days starting from 2 hrs post infection by MSF assay relative to control; format: functional
Procedure, shortened: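 Swiss male mice (20 ± 2 g) infected ip with 10^7 P. berghei ANKA parasitized cells (day 0). Five per group dosed orally 2 h after infection and daily on days 0–3. Test compounds at 50 mg/kg/day in water:DMSO; chloroquine diphosphate at 3 mg/kg/day; vehicle controls. Parasitemia measured on day 4 by MSF assay; survival checked daily.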

[18] = Genotoxicity in Salmonella typhimurium TA1535 harboring pSK1002 assessed as survival at 0.5 mg/ml in absence of Sprague-Dawley rat liver S9 fraction after by SOS/umu assay relative to control; format: toxicity, organism-based; details: salmonella enterica subsp. enterica serovar typhimurium, read-out: Survival
[19] = Genotoxicity in Salmonella typhimurium TA1535 harboring pSK1002 assessed as survival at 0.5 mg/ml in presence of Sprague-Dawley rat liver S9 fraction after by SOS/umu assay relative to control; format: toxicity, organism-based; details: salmonella enterica subsp. enterica serovar typhimurium, read-out: Survival
[20] = Genotoxicity in Salmonella typhimurium TA1535 harboring pSK1002 assessed as umu gene induction at 0.5 mg/ml in absence of Sprague-Dawley rat liver S9 fraction after by SOS/umu assay relative to control; format: toxicity, organism-based; details: salmonella enterica subsp. enterica serovar typhimurium, read-out: FC
[21] = Genotoxicity in Salmonella typhimurium TA1535 harboring pSK1002 assessed as umu gene induction at 0.5 mg/ml in presence of Sprague-Dawley rat liver S9 fraction after by SOS/umu assay relative to control; format: toxicity, organism-based; details: salmonella enterica subsp. enterica serovar typhimurium, read-out: FC
Plasmodium falciparum [22] = assay: Binding affinity to Plasmodium falciparum GRP94 nucleotide binding domain at 0.5 mM by SYPRO orange dye based DSF analysis
Procedure, shortened: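 Recombinant P. falciparum Hsp90 or GRP94 nucleotide-binding domain (0.05–0.2 mg/mL, optimized per protein) in 25 mM HEPES pH 7.5, 250 mM NaCl. Compound final concentration was 0.5 mM, with SYPRO Orange at 1:1000. Samples were heated from 18 to 90 °C at 1 °C/min. Tm was taken as the Boltzmann-fit inflection point. ΔTm = Tm with ligand minus Tm without, and shifts beyond ±1 °C were counted significant.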

Plasmodium falciparum [23] = assay: Antiplasmodial activity against Plasmodium falciparum FCR-3 sporozoites infected in human primary hepatocytes treated simultaneously with infection by DAPI staining based HCS analysis; format: functional, organism-based, FCR-3/Gambia
[24] = Plasmodium falciparum, FCR-3/Gambia, 3 h

Compound	viability at 0.001 mg/ml [1] [%]	viability at 0.002 mg/ml [2] [%]	fold induction at 0.002 mg/ml [3]	fold induction at 0.002 mg/ml [4]	pIC50 (Plasmodium falciparum [5]; [24])	IC50 (Plasmodium berghei [6])	fold induction at 0.008 mg/ml [7]	viability at 0.002 mg/ml [8] [%]	pIC50 (Plasmodium falciparum [9])	viability at 0.25 mg/ml [10] [%]	fold induction at 0.25 mg/ml [11]	viability at 0.25 mg/ml [12] [%]	fold induction at 0.25 mg/ml [13]	solubility [14]	MSD (Plasmodium berghei [15]) [days]	pIC50 (Plasmodium falciparum [16])	inhibition in vivo at 50 mg/kg/day (Plasmodium berghei [17]) [%]	viability at 0.5 mg/ml [18] [%]	viability at 0.5 mg/ml [19] [%]	fold induction at 0.5 mg/ml [20]	also measured
Oc1ccc(C(O)CCN2CC=C(c3ccc(F)cc3)CC2)cc1 (configuration not stated)	87.9	112	1	1.4	5.54	Not Active	0.6	98.6													
COc1ccccc1N1CCN(CCC(O)c2ccc(F)cc2)CC1 (stereo in doubt; 66)	110	80.7	1	1.2		Not Active	1	114	5.14	90.4	1	98.8	1.1	Insoluble	12	5.20	96.4				pIC50 (Plasmodium falciparum [5]): 6.72
OC(CCN1CCN(c2ccc(F)cc2)CC1)c1ccc(F)c2ccccc12 (configuration not stated)	111	100	0.7	0.8	5.39		0.7	110		66.2	0.9	51.2	1.1					196	112	0.6	fold induction at 0.5 mg/ml [21]: 1.2
COc1ccccc1N1CCN(CCC(O)c2ccc(F)c3ccccc23)CC1 (configuration not stated)	70.5	102	1.5	1	6.66	Not Active	1	65.2	6.39	115	0.4	147	0.3	Insoluble	10	6.55	≤ 50				Activity (Plasmodium falciparum [22]): inactive
N#Cc1ccc(N2CCC(NCCC(O)c3ccc(F)c4ccccc34)CC2)c(Br)c1 (configuration not stated)	104	65.3	1.4	0.8	7.15		1	106	6.82						10	6.92	≤ 50				Activity (Plasmodium falciparum [22]): inactive
OC(CCN1CC=C(c2ccc(F)cc2)CC1)c1ccc2c(c1)OCO2 (configuration not stated)	131	108	0.8	1	5.77	Not Active	1	122		96	1	128	0.7					81.4	87.1	0.9	fold induction at 0.5 mg/ml [21]: 0.9
Nc1ccc(N2CCC(NCCC(O)c3ccc(F)c4ccccc34)CC2)c(C(F)(F)F)c1 (configuration not stated)	101	116	0.7	1.4	7.10		1.1	150		118	0.1	48	0.2		3			68.2	118	0.1	fold induction at 0.5 mg/ml [21]: 0.1
OC(CCN1CCN(C(c2ccccc2)c2ccccc2)CC1)c1ccc(F)c(F)c1 (configuration not stated)	110	92.2	0.9	0.8	6.43	Not Active	0.8	104						Insoluble	9						inhibition (Plasmodium berghei [17]): inactive
N#Cc1ccc(C(O)CCN2CC=C(c3ccc(F)cc3)CC2)cc1 (configuration not stated)	109	97.8	0.9	1.1	5.88		1	103		95.1	1.1	75.8	1.2					66.5	99.1	1.2	fold induction at 0.5 mg/ml [21]: 0.9
COc1ccccc1C1=CCN(CCC(O)c2ccc(F)c3ccccc23)CC1 (configuration not stated)	81.7	101	0.9	0.9	5.89	Not Active	0.7	86.6	6.64	182	0.2	233	0.1	Insoluble		6.82					
N#Cc1ccc(N2CCC(NCCC(O)c3ccc(F)c4ccccc34)CC2)c(C(F)(F)F)c1 (stereo in doubt; 72)	132	136	1.3	1			1.3	110	6.92					Soluble	10	7.10	80.4				IC50 (Plasmodium falciparum [23]): Not Active; pIC50 (Plasmodium falciparum [5]): 7.10; pIC50 (Plasmodium berghei [6]; Plasmodium berghei, HepG2A16, read-out: IC50): 5.57

Reference: ChEMBL document CHEMBL4152256, “Structure-activity relationship of new antimalarial 1-aryl-3-susbtituted propanol derivatives: Synthesis, preliminary toxicity profiling, parasite life cycle stage studies, target exploration, and targeted delivery” (Eur J Med Chem, 2018)
